Assay results published in ChEMBL document CHEMBL3600364, “Modification of N-(6-(2-methoxy-3-(4-fluorophenylsulfonamido)pyridin-5-yl)-[1,2,4]triazolo[1,5-a]pyridin-2-yl)acetamide as PI3Ks inhibitor by replacement of the acetamide group with alkylurea” (Bioorg Med Chem, 2015).

Key:
[1] = test system: HCT-116; experiment: Cytotoxicity against human HCT116 cells after 72 hrs by MTT assay; format: functional, cell-based; details: HCT-116, 72 h
Procedure, shortened: (§1)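 Cells (1500–4000/well) were plated for 24 h, then exposed to serial concentrations for 72 h at 1% DMSO final. MTT was added for 4 h, formazan dissolved in DMSO, and OD read at 490 nm. IC50 (μM) came from three experiments run in triplicate.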

[2] = test system: MCF7; experiment: Cytotoxicity against human MCF7 cells after 72 hrs by MTT assay; format: functional, cell-based; details: MCF7, 72 h; procedure, shortened: as §1
[3] = test system: U-87 MG; experiment: Cytotoxicity against human U87MG cells after 72 hrs by MTT assay; format: functional, cell-based, U-87MG ATCC; procedure, shortened: as §1
[4] = test system: A549; experiment: Cytotoxicity against human A549 cells after 72 hrs by MTT assay; format: functional, cell-based; details: A549, 72 h; procedure, shortened: as §1
[5] = molecular target: T1, Phosphatidylinositol 4,5-bisphosphate 3-kinase catalytic subunit alpha isoform (Homo sapiens, UniProt P42336); experiment: Inhibition of PI3Kalpha (unknown origin) assessed as reduction of ATP level after 40 mins by luciferase based luminescence assay
[6] = molecular target: T2, Phosphatidylinositol 4,5-bisphosphate 3-kinase catalytic subunit delta isoform (Homo sapiens, UniProt O00329); experiment: Inhibition of PI3Kdelta (unknown origin) assessed as reduction of ATP level after 40 mins by luciferase based luminescence assay
T2 sequence (O00329 whole entry): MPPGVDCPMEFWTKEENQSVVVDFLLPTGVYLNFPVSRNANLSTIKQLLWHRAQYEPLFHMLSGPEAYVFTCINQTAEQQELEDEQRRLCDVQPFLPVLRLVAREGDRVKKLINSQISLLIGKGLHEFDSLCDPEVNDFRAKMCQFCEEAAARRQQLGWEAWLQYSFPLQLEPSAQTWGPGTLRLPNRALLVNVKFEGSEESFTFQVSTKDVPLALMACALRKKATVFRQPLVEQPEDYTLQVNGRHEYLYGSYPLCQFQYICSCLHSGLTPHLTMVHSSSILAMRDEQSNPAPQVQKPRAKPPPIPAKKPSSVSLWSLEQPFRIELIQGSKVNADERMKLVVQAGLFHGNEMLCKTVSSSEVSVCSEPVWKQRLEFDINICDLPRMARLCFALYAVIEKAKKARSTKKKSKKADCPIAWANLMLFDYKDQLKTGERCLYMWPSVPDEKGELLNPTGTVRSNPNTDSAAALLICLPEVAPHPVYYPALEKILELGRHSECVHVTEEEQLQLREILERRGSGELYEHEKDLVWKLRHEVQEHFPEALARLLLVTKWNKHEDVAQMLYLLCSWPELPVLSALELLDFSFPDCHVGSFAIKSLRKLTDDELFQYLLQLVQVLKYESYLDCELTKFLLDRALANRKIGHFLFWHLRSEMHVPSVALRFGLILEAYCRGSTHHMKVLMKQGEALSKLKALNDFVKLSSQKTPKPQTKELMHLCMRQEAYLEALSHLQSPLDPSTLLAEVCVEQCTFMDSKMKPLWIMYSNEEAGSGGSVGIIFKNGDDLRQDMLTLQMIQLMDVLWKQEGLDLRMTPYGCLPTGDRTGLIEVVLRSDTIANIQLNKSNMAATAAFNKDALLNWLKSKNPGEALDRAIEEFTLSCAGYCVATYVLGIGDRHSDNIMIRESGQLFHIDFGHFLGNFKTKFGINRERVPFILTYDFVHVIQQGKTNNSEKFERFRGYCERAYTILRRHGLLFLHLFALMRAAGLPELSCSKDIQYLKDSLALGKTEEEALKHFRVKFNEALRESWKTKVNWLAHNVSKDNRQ
Procedure, shortened: (§2)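 Each enzyme was tested separately: PI3Kα (p110α/p85α), β (p110β/p85α), γ (p110γ/PIK3R5), δ (p110δ/p85α) or mTOR, with L-α-phosphatidylinositol substrate. […] was measured by luciferase luminescence. Inhibition was normalized to no-compound and no-enzyme controls, and IC50 obtained from dose-response fits.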

[7] = molecular target: Serine/threonine-protein kinase mTOR (Homo sapiens, UniProt P42345); experiment: Inhibition of mTOR (unknown origin) assessed as reduction of ATP level after 40 mins by luciferase based luminescence assay; procedure, shortened: as §2
[8] = molecular target: T1, Phosphatidylinositol 4,5-bisphosphate 3-kinase catalytic subunit alpha isoform; experiment: Ratio of BEZ235 IC50 to compound IC50 for PI3Kalpha (unknown origin) assessed as reduction of ATP level after 40 mins by luciferase based luminescence assay
[9] = Acute toxicity in po dosed mouse; format: organism-based; details: in vivo
Procedure, shortened: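 Mouse acute oral toxicity (20.1 ± 1.9 g) by up-and-down procedure per OECD guideline 425. Compound dissolved in NMP, diluted with PEG400 and H2O (NMP/PEG400/H2O 1:8:1 v/v), given orally. Starting dose 50 mg/kg or 100 mg/kg depending on compound, slope factor sigma 0.12. Dosing stopped per AOT425StatPgm stopping rules.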

[10] = Ratio of compound LD50 to compound B LD50 for po dosed mouse; format: ADME, organism-based; details: in vivo
[11] = test system: CCRF S-180; experiment: Antitumor activity against mouse S180 cells xenografted in mouse assessed as inhibition of tumor growth at 5 mg/kg, po […] for 8 days relative to control; format: functional; details: CCRF S-180, po, 192 h, read-out: GI
Procedure, shortened: (§3)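 Mice (20.3 ± 1.6 g) were given 3×10^6 S180 cells subcutaneously in the flank and randomized the next day into groups of 8. Dosing was oral, once daily for 8 days, in NMP/PEG400/H₂O (1:6:3), with a solvent-only group as control. Body weight was recorded daily. On day 9, tumors were excised and weighed, and tumor-weight inhibitory ratio was calculated.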

[12] = test system: CCRF S-180; experiment: Antitumor activity against mouse S180 cells xenografted in mouse assessed as inhibition of tumor growth at 10 mg/kg, po […] for 8 days relative to control; format: functional; details: CCRF S-180, po, 192 h, read-out: GI; procedure, shortened: as §3
[13] = test system: CCRF S-180; experiment: Antitumor activity against mouse S180 cells xenografted in mouse assessed as inhibition of tumor growth at 30 mg/kg, po […] for 8 days relative to control; format: functional; details: CCRF S-180, po, 192 h, read-out: GI; procedure, shortened: as §3
[14] = test system: Mus musculus; experiment: Toxicity in mouse S180 cells xenografted in mouse assessed as change in body weight at 5 to 30 mg/kg, po qd for 8 days; format: organism-based, CCRF S-180; details: in vivo, 192 h; procedure, shortened: as §3
[15] = test system: HCT-116; experiment: Ratio of BEZ235 IC50 to compound IC50 for human HCT116 cells; format: functional

T1 sequence (P42336 whole entry, canonical isoform): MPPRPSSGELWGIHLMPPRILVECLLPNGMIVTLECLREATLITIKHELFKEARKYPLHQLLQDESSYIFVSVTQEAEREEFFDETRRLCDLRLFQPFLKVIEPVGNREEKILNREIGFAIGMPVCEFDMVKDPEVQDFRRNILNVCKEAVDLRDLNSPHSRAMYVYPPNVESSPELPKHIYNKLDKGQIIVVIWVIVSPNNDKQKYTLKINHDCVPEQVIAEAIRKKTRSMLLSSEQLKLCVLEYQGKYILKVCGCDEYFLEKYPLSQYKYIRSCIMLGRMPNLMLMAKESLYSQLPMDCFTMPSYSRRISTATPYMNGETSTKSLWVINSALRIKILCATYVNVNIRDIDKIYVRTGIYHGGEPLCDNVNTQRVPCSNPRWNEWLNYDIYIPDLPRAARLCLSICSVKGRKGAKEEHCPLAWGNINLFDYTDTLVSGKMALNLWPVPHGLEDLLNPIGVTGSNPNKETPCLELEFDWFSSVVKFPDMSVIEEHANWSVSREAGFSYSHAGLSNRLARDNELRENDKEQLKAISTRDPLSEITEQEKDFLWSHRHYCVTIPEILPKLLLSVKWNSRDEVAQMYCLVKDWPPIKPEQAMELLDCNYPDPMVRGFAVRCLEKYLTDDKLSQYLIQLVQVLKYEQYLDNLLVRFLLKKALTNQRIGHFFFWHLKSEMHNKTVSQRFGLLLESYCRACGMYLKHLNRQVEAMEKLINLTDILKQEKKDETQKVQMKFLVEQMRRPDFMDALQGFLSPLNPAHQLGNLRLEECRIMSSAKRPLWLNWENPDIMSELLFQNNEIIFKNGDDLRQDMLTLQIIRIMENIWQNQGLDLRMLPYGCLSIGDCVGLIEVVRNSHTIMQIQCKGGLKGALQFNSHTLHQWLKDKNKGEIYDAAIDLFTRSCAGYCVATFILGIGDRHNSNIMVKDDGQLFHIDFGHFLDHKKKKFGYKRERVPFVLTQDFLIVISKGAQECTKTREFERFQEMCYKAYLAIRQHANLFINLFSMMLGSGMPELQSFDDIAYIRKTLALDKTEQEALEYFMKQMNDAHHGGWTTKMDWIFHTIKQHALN

## COc1ncc(-c2ccc3nc(NC(=O)NCC(=O)N4CCCC4)nn3c2)cc1NS(=O)(=O)c1ccc(F)cc1
[1]
  IC50: 140 nM
[2]
  IC50: 2130 nM
[3]
  IC50: 1000 nM
[4]
  IC50: 2190 nM

## COc1ncc(-c2ccc3nc(NC(=O)NCC(=O)N4CCOCC4)nn3c2)cc1NS(=O)(=O)c1ccc(F)cc1
[1]
  IC50: 490 nM
[2]
  IC50: 630 nM
[3]
  IC50: 3260 nM
[4]
  IC50: 2570 nM

## CCN(CC)CCNC(=O)Nc1nc2ccc(-c3cnc(OC)c(NS(=O)(=O)c4ccc(F)cc4F)c3)cn2n1
[1]
  IC50: 140 nM
[2]
  IC50: 740 nM
[3]
  IC50: 1060 nM
[4]
  IC50: 980 nM

## COc1ncc(-c2ccc3nc(NC(=O)NCCN4CCN(C)CC4)nn3c2)cc1NS(=O)(=O)c1ccc(F)cc1
[1]
  IC50: 260 nM
[2]
  IC50: 500 nM
[3]
  IC50: 760 nM
[4]
  IC50: 1050 nM

## COc1ncc(-c2ccc3nc(NC(=O)N(C)C)nn3c2)cc1NS(=O)(=O)c1ccc(F)cc1
[1]
  IC50: 760 nM
[2]
  IC50: 1560 nM
[3]
  IC50: 1780 nM
[4]
  IC50: 1190 nM

## COc1ncc(-c2ccc3nc(NC(=O)NCCN4CCOCC4)nn3c2)cc1NS(=O)(=O)c1ccc(F)cc1
[1]
  IC50: 130 nM
[2]
  IC50: 210 nM
[3]
  IC50: 560 nM
[4]
  IC50: 420 nM

## CCN(CC)CCNC(=O)Nc1nc2ccc(-c3cnc(OC)c(NS(=O)(=O)c4ccc(F)cc4)c3)cn2n1
[1]
  IC50: 180 nM
[2]
  IC50: 370 nM
[3]
  IC50: 720 nM
[4]
  IC50: 760 nM
[5]
  IC50: 14 nM
[6]
  IC50: 12 nM
[7]
  IC50: 123 nM
[8]
  Ratio IC50: 3
[9]
  LD50: 513 mg/kg
[10]
  selectivity ratio: 18
[11]
  inhibition in vivo at 5 mg/kg: 37.3%
[12]
  inhibition in vivo at 10 mg/kg: 49%
[13]
  inhibition in vivo at 30 mg/kg: 53.6%
[14]
  Activity: Non-toxic

## COc1ncc(-c2ccc3nc(NC(=O)NCCN4CCCCC4)nn3c2)cc1NS(=O)(=O)c1ccc(F)cc1
[1]
  IC50: 150 nM
[2]
  IC50: 200 nM
[3]
  IC50: 1080 nM
[4]
  IC50: 610 nM

## COc1ncc(-c2ccc3nc(NC(C)=O)nn3c2)cc1NS(=O)(=O)c1ccc(F)cc1
[9]
  LD50: 28 mg/kg

## CNC(=O)Nc1nc2ccc(-c3cnc(OC)c(NS(=O)(=O)c4ccc(F)cc4)c3)cn2n1
[1]
  IC50: 180 nM
[2]
  IC50: 250 nM
[3]
  IC50: 640 nM
[4]
  IC50: 230 nM

## COc1ncc(-c2ccc3nc(NC(=O)N4CCCC4)nn3c2)cc1NS(=O)(=O)c1ccc(F)cc1
[1]
  IC50: 1290 nM
[2]
  IC50: 1660 nM
[3]
  IC50: 1690 nM
[4]
  IC50: 3570 nM

## COc1ncc(-c2ccc3nc(NC(=O)NCCN(C)C)nn3c2)cc1NS(=O)(=O)c1ccc(F)cc1
[1]
  IC50: 220 nM
[2]
  IC50: 560 nM
[3]
  IC50: 980 nM
[4]
  IC50: 800 nM

## COc1ncc(-c2ccc3nc(NC(=O)NCCN4CCCC4)nn3c2)cc1NS(=O)(=O)c1ccc(F)cc1
[1]
  IC50: 230 nM
[2]
  IC50: 380 nM
[3]
  IC50: 1120 nM
[4]
  IC50: 960 nM

## CCN(CC)CCNC(=O)Nc1nc2ccc(-c3cnc(OC)c(NS(=O)(=O)c4ccc(Cl)cc4)c3)cn2n1
[1]
  IC50: 120 nM
[2]
  IC50: 680 nM
[3]
  IC50: 760 nM
[4]
  IC50: 680 nM

## COc1ncc(-c2ccc3nc(NC(=O)NCC(=O)N4CCCCC4)nn3c2)cc1NS(=O)(=O)c1ccc(F)cc1
[1]
  IC50: 130 nM
[2]
  IC50: 570 nM
[3]
  IC50: 740 nM
[4]
  IC50: 2060 nM

## CCCNC(=O)Nc1nc2ccc(-c3cnc(OC)c(NS(=O)(=O)c4ccc(F)cc4)c3)cn2n1
[1]
  IC50: 150 nM
[2]
  IC50: 360 nM
[3]
  IC50: 420 nM
[4]
  IC50: 220 nM
[9]
  LD50: 156 mg/kg
[10]
  selectivity ratio: 5

## Cn1c(=O)n(-c2ccc(C(C)(C)C#N)cc2)c2c3cc(-c4cnc5ccccc5c4)ccc3ncc21 [DACTOLISIB]
[1]
  IC50: 290 nM
[2]
  IC50: 260 nM
[3]
  IC50: 770 nM
[4]
  IC50: 280 nM

## COc1ncc(-c2ccc3nc(NC(=O)NC4CC4)nn3c2)cc1NS(=O)(=O)c1ccc(F)cc1
[1]
  IC50: 90 nM
[2]
  IC50: 300 nM
[3]
  IC50: 540 nM
[4]
  IC50: 210 nM
[15]
  Ratio IC50: 3
[5]
  IC50: 7 nM
[6]
  IC50: 16 nM
[7]
  IC50: 275 nM
[8]
  Ratio IC50: 8
[9]
  LD50: 118 mg/kg
[10]
  selectivity ratio: 4

## CCN(CC)CCNC(=O)Nc1nc2ccc(-c3cnc(OC)c(NS(=O)(=O)c4ccc(C)cc4)c3)cn2n1
[1]
  IC50: 170 nM
[2]
  IC50: 410 nM
[3]
  IC50: 670 nM
[4]
  IC50: 730 nM
